Assay [1] concerns the target T1, Pyrroline-5-carboxylate reductase (Arabidopsis thaliana) (UniProt P54904).
T1 sequence (whole entry): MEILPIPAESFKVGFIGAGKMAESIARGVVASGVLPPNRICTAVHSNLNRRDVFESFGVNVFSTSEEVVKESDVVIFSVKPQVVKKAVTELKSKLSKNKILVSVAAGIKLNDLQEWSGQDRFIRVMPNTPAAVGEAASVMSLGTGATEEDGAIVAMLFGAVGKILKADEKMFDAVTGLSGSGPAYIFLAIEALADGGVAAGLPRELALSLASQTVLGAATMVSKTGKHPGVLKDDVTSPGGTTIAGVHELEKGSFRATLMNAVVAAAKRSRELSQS
In words: Inhibition of Arabidopsis thaliana P5C reductase catalytic activity assessed as […] at 535 nm OD at 0.5 mM by P5C utilization assay. Also noted: scale not given: the % may be the effect or the level left. Summed up:
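The partially purified Arabidopsis enzyme was run in the same Tris pH 8.0/MgCl2/DL-P5C/NADH mix with compound at 0.5 mM, at 35 °C. Aliquots taken every 40 s received Na acetate and 0.15% ninhydrin in acetic acid, then 10 min at 55 °C. Residual P5C was read at 535 nm (ε 4600 M⁻¹ cm⁻¹). At least three replicates; activity given as % of untreated control.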

Assay [2] addresses T1, Pyrroline-5-carboxylate reductase (Arabidopsis thaliana). Put plainly: Inhibition of Arabidopsis thaliana P5C reductase catalytic activity assessed as inhibition of NADH oxidation at 340 nm OD at 0.2 mM by NADH oxidation assay. Also noted: scale not given: the % may be the effect or the level left.
The target of assay [3] is T2, Pyrroline-5-carboxylate reductase (Arabidopsis thaliana, UniProt P54904).
T2 sequence (P54904 whole entry): T1 sequence (whole entry)
In words: Inhibition of Arabidopsis thaliana P5C reductase catalytic activity. Conditions: read-out: I50. Summed up: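 P5C reductase partially purified from A. thaliana Columbia suspension-cultured cells by ammonium sulfate cut and two DEAE-Sephacel steps. Assay at 35 °C: 100 mM Tris-HCl pH 8.0, 0.1 mM MgCl2, 2 mM DL-P5C, 0.25 mM NADH. Read as NADH oxidation at 340 nm, or as P5C loss by ninhydrin at 535 nm. Inhibitor neutralised to pH 7.4, tested over 0.010–5 mM. I50 from regression of % control activity versus log concentration.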

Assay [4] has as its target T2, Pyrroline-5-carboxylate reductase. Put plainly: Noncompetitive inhibition of Arabidopsis thaliana P5C reductase by Lineweaver-Burk plot in presence of NADPH.
Assay [5] has the same target. In words: Uncompetitive inhibition of Arabidopsis thaliana P5C reductase by Dixon plot.
Assay [6] shares this target. Put plainly: Noncompetitive inhibition of Arabidopsis thaliana P5C reductase by Lineweaver-Burk plot.
Assay [7] has as its target 3-phosphoshikimate 1-carboxyvinyltransferase (Nicotiana tabacum). In words: Inhibition of EPSP synthase in Nicotiana tabacum (tobacco) cells. The settings on record: read-out: I50.
Assay [8] deals with 3-phosphoshikimate 1-carboxyvinyltransferase (Spinacia oleracea). Put plainly: Inhibition of Spinacia oleracea (spinach) EPSP synthase activity. The settings on record: read-out: I50.

Consider `O=P(O)(O)C(Nc1ncc(Br)cc1Br)P(=O)(O)O`, for which the Activity in assay [1] amounted to 99.8%; in assay [2] it was 92%.

`O=P(O)(O)C(Nc1ccncc1)P(=O)(O)O`: the Activity in assay [1] is 101%; in assay [2], 115%.

Consider `NC(P(=O)(O)O)P(=O)(O)O` [AMINOMETHYLENEBISPHOSPHONIC ACID], for which the IC50 in assay [3] stood at 44 µM. Further, the results for the Activity in assay [1] and in assay [2] were 84.6% and 106%, respectively.

Regarding `Cc1ccnc(NC(P(=O)(O)O)P(=O)(O)O)c1`, the Activity in assay [1] and in assay [2] was 106% throughout.

Consider `O=[N+]([O-])c1cccc(NC(P(=O)(O)O)P(=O)(O)O)c1`, for which the Activity in assay [1] worked out at 96.4%; in assay [2], 102%.

Turning to `O=P(O)(O)C(Nc1ncccn1)P(=O)(O)O`, the Activity was 91.7% in assay [1] and 110% in assay [2].

For the molecule `O=C(O)c1cccc(NC(P(=O)(O)O)P(=O)(O)O)c1`, the Activity in assay [1] is 92.4%; in assay [2], 95%.

Consider `O=P(O)(O)C(Nc1ccc(Cl)nc1)P(=O)(O)O`, for which the Activity amounted to 94.9% in assay [1] and 99.4% in assay [2].

As for `O=P(O)(O)C(NCCc1ccc(O)cc1)P(=O)(O)O`, the Activity in assay [1] was found to be 94.4%; in assay [2], 105%.

With `O=P(O)(O)C(Nc1cccnc1)P(=O)(O)O`, the results for the Activity in assay [1] and in assay [2] were 102% and 109%, respectively.

On to `O=C(O)c1cccnc1NC(P(=O)(O)O)P(=O)(O)O`, for which the Activity in assay [1] was determined as 94.1%; in assay [2], 96.3%.

As for `O=P(O)(O)C(Nc1ccc(I)cn1)P(=O)(O)O`, the values for the Activity in assay [1] and in assay [2] were 89.9% and 106%, respectively.

For the molecule `O=P(O)(O)C(Nc1ncc(Cl)cc1Cl)P(=O)(O)O`, the figures for the Activity in assay [1] and in assay [2] were 97% and 105%, respectively.

Turning to `O=P(O)(O)C(Nc1ccc(Br)cn1)P(=O)(O)O`, the Activity in assay [1] turned out to be 100%; in assay [2] it was 104%.

For the molecule `Cc1nc(NC(P(=O)(O)O)P(=O)(O)O)c(Br)cc1Br`, in assay [3], the IC50 came to 300 µM. The values for the Activity in assay [1] and in assay [2] were 54.8% and 66.1%, respectively.

On to `O=P(O)(O)C(NCc1ccccn1)P(=O)(O)O`, for which the Activity in assay [1] stood at 92.9%; in assay [2], 118%.

Turning to `O=P(O)(O)C(NCc1ccccc1)P(=O)(O)O`, the results for the Activity in assay [1] and in assay [2] were 100% and 98.5%, respectively.

Take `Cc1ccccc1CNC(P(=O)(O)O)P(=O)(O)O`: the Activity in assay [1] stood at 96.9%; in assay [2], 109%.

Turning to `O=P(O)(O)C(Nc1ccc(Cl)cn1)P(=O)(O)O`, the values for the Activity in assay [1] and in assay [2] were 92.4% and 101%, respectively.

Broadly, the Ki is a dissociation constant, usually derived from enzyme kinetics or from competition with a known ligand. As for `O=P(O)(O)C(Nc1cc(Cl)cc(Cl)c1)P(=O)(O)O` [(3,5-DICHLOROPHENYLAMINO)METHYLENEDIPHOSPHONIC ACID], the Ki is 230 µM in assay [4], 10.3 µM in assay [5] and 199 µM in assay [6]. In addition, the Activity in assay [1] turned out to be 28%; in assay [2], 37.7%. Moreover, the IC50 in assay [7] and in assay [8] was 30 µM each time.

`O=P(O)(O)C(Nc1ccnc(Cl)c1)P(=O)(O)O`: the Activity in assay [1] turned out to be 97.9%; in assay [2], 91.2%.

Regarding `O=P(O)(O)C(Nc1ccccn1)P(=O)(O)O`, the Activity in assay [1] was 104%; in assay [2], 114%.

With `Cc1cccc(NC(P(=O)(O)O)P(=O)(O)O)n1`, the Activity in assay [1] came out at 103%; in assay [2] it was 88.7%.

Regarding `Cc1ccc(NC(P(=O)(O)O)P(=O)(O)O)cc1`, the Activity is 98.2% in assay [1] and 110% in assay [2].

`O=P(O)(O)C(Nc1ccccc1)P(=O)(O)O`: the Activity in assay [1] turned out to be 114%; in assay [2] it was 98.3%.

Regarding `O=P(O)(O)C(NC1CCCCC1)P(=O)(O)O`, the Activity stood at 93.8% in assay [1] and 108% in assay [2].

Source of the values: ChEMBL document CHEMBL3046072, “Plant P5C reductase as a new target for aminomethylenebisphosphonates” (J Agric Food Chem, 2007).
